In brackets after ≈: the same amount, converted by molar mass. Activity calls are given as the source filed them. No cut-off for these calls is given here.
Tests used:
Chlamydia trachomatis [1] = test: (§1) Anti-chlamydial activity against Chlamydia trachomatis Serovar LGV-L2 infected in Hep2 cells assessed as reduction in chlamydial inclusion growth treated at 8 hrs post-infection and 24 hrs later re-infecting fresh Hep2 cells monolayer with infected cells and measured at 24 hrs post re-infection by immunofluorescence staining based microscopy analysis; type: functional, organism-based
Summary of the method: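 HEp-2 cells grown in DMEM with 2% L-glutamine and 10% FBS at 37 °C. Infected with C. trachomatis L2 at MOI 1, with compound added in triplicate at 8 hpi. At 24 hpi, lysates were collected in sucrose storage medium, frozen at −80 °C and passed as 10-fold dilutions onto fresh HEp-2. After 24 h, stained with goat anti-MOMP then Alexa488 secondary. IFU taken as mean inclusions across 15 fields (20x), corrected for dilution.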

[2] = Stability of compound in human liver microsomes at 1 ug/ml measured up to 60 mins in absence of NADPH by LC-MS/MS analysis; type: ADME, Microsome; settings: 1 h
Summary of the method: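 Human liver microsomes (1.0 mg/mL protein) in 100 mM phosphate pH 7.4 with 10 mM MgCl2 and 2 mM NADPH, preincubated 10 min at 37 °C. Reaction started with compound at 1 μg/mL. Sampled at 0, 5, 15, 20, 30, 45 and 60 min and quenched in methanol with internal standard. Controls: no NADPH (negative), testosterone (positive). Analysed by LC-MS/MS, triplicate.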

Chlamydia trachomatis [3] = test: (§2) Bacteriostatic activity against Chlamydia trachomatis Serovar LGV-L2 infected in Hep2 cells assessed as reduction of inclusion size at 50 ug/ml treated at 8 hrs post infection and incubated for 16 hrs followed by compound washout and further incubated for 24 hrs by immunofluorescence staining based microscopic assay; type: functional, organism-based
Summary of the method: (§3)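 Medium was then removed, wells washed three times with Hanks' balanced salt solution, and compound-free medium added; incubation continued 24 h. Read-out by IFU re-infection and anti-MOMP immunofluorescence, as in the IFU protocol.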

HEp-2 = test: Toxicity in human Hep2 cells infected with Chlamydia trachomatis Serovar LGV-L2 at 100 ug/ml treated at 8 hrs post-infection and 24 hrs later re-infecting fresh Hep2 cells monolayer with infected cells and measured at 24 hrs post re-infection by immunofluorescence staining based microscopy analysis; type: cell-based
Chlamydia trachomatis [4] = test: (§4) Activation of recombinant Chlamydia trachomatis Serovar LGV-L2 C-terminal 6xhis-tagged ClpP2 expressed in Escherichia coli assessed as induction of casein degradation at 0.1 to 1 uM using FITC-labelled casein as substrate pretreated with enzyme for 30 mins followed by substrate addition and measured every 3 mins for 3 hrs in absence of AAA+ chaperone by fluorescence based tecan-plate reader assay
Summary of the method: (§5)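 Recombinant C-terminal His6-tagged ClpP, expressed in a clpAPX-null E. coli strain and purified (mammalian ClpP without mitochondrial signal, codon-optimized). ClpP at 1 or 0.1 μM (E. coli), 1 μM (human, mouse) or 6 μM (chlamydial ClpP1 and ClpP2) preincubated with compound or DMSO, 30 min, 32 °C, in HEPES pH 7.6/KCl/MgCl2/DTT/glycerol buffer. 20 μM FITC-casein then added. Fluorescence (ex 490/em 525 nm) read every 3 min for 3 h. At least three runs on at least two protein preparations.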

[5] = Drug metabolism in human liver microsomes assessed as 1-[4-[(4-chlorophenyl)methyl]piperazin-1-yl]-2-methyl-2-[[5-(trifluoromethyl)-2-pyridyl]sulfonyl]propan-1-one formation at 1 ug/ml after 10 to 60 mins by LC-MS/MS analysis; type: ADME, Microsome
Chlamydia trachomatis [6] = test: Inhibition of recombinant Chlamydia trachomatis Serovar LGV-L2 C-terminal 6xhis-tagged ClpP1/ClpP2 dimer expressed in Escherichia coli at 0.1 to 1 uM by […] fluorescent peptide assay
Acinetobacter baumannii = test: Antibacterial activity against Acinetobacter baumannii ATCC 19606 assessed as bacterial growth inhibition at 32 ug/ml measured after 16 hrs by broth microdilution method; type: functional, organism-based; settings: ATCC 19606 = CIP 70.34 = JCM 6841
Chlamydia trachomatis [7] = test: as §1, with “growth by measuring appearance of small and irregular inclusions at 50 to 100 ug/ml” for “growth”; type: functional, organism-based
Summary of the method: (§6)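 HEp-2 cells in DMEM with 10% FBS, infected with C. trachomatis L2 at MOI 1. Compounds added 8 hpi in triplicate; DMSO stocks at 50 mg/mL. At 24 hpi lysates collected in sucrose storage medium, frozen at −80 °C, and used to infect fresh HEp-2 monolayers in 10-fold dilutions. After 24 h, stained with goat anti-MOMP and Alexa488 secondary. Inclusions counted in 15 fields at 20x; IFU = mean count per field corrected for dilution.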

Chlamydia trachomatis [8] = test: Anti-chlamydial activity against Chlamydia trachomatis Serovar LGV-L2 infected in Hep2 cells assessed as inhibition of chlamydial inclusion at 50 ug/ml treated at 8 hrs post infection and measured at 24 hrs post-infection by immunofluorescence assay; type: functional, organism-based
Summary of the method: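 HEp-2 cells infected with C. trachomatis serovar L2. Compounds at 50 μg/mL added 8 hpi; inclusion number and size assessed by immunofluorescence at 24 hpi against untreated cells. Cell morphology and viability checked by phase-contrast microscopy.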

[9] = target: ATP-dependent Clp protease proteolytic subunit (Escherichia coli (strain K12)) (UniProt P0A6G7); test: as §4, with “recombinant” for “recombinant Chlamydia trachomatis Serovar LGV-L2 C-terminal 6xhis-tagged ClpP2 expressed in”, “coli ClpP” for “coli”; summary of the method: as §5
[10] = Cytotoxicity against immortal human HaCaT cells assessed as reduction in cell viability at 50 ug/ml after 24 hrs by CCK-8 assay relative to control; type: cell-based; settings: read-out: INH
Summary of the method: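 HeLa 229 and HaCaT cells in DMEM with 10% FBS and 1% penicillin/streptomycin, 37 °C, 5% CO2, seeded at 5000 cells/well. Next day treated with 50 μg/mL in triplicate, with matching DMSO controls. After 24 h, CCK-8 added for 2 h; corrected absorbance read at 450 nm.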

Chlamydia trachomatis [11] = test: as §1, with “growth by measuring appearance of small and irregular inclusions at 12.5 ug/ml” for “growth”, “analysis relative to control” for “analysis”; type: functional; settings: Serovar LGV-L2, HEp-2; summary of the method: as §6
Chlamydia trachomatis [12] = test: as §2, with “Anti-chlamydial activity” for “Bacteriostatic activity”, “reduction in chlamydial” for “reduction of”, “inclusion yield” for “inclusion size”; type: functional, organism-based; summary of the method: as §3
[13] = Stability of compound in mouse pre-heated plasma at 50 uM incubated up to 120 mins by HPLC-ESI/MS analysis; type: ADME, cell-free; settings: 2 h
Summary of the method: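 Compounds from 2.5 mM DMSO stocks incubated at 50 μM final in mouse plasma diluted to 80% with PBS, preheated, 37 °C, shaking. Sampled at 0, 15, 30, 60, 90 and 120 min and quenched with cold acetonitrile. Centrifuged; supernatant analysed by HPLC-ESI-MS. Peak area reported relative to time zero. Enalapril positive control; triplicate.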

Chlamydia trachomatis [14] = test: as §4, with “ClpP1/ClpP2 dimer” for “ClpP2”, “presence” for “absence”
Cryptococcus neoformans = test: Antifungal activity against Cryptococcus neoformans var. grubii H99 ATCC […] as fungal growth inhibition at 32 ug/ml measured after 16 hrs by broth microdilution method; type: functional, organism-based; settings: var. grubii H99 ATCC 208821

Chain of ATP-dependent Clp protease proteolytic subunit (Escherichia coli (strain K12)) (P0A6G7 whole entry): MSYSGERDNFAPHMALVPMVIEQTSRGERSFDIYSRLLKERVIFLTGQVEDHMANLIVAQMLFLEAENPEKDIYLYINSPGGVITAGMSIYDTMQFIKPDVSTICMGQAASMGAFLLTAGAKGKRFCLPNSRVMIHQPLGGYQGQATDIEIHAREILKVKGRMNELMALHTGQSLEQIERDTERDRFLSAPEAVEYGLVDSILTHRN

## CC(C)(C(=O)N1CCN(Cc2ccc(Cl)cc2)CC1)S(=O)(=O)c1ccc(C(F)(F)F)cn1
Chlamydia trachomatis [1]
  inhibition: Dose-dependent effect
Chlamydia trachomatis [1]; Serovar LGV-L2, HEp-2
  IC50: 5.2 µg/mL (≈ 10.6 µM)
[2]
  Stability: Stable
Chlamydia trachomatis [3]
  inhibition: Active
HEp-2
  Activity: Non-Toxic
Chlamydia trachomatis [4]
  Activity: inactive
[5]
  Drug metabolism: Metabolite_Detected
Chlamydia trachomatis [6]
  inhibition: inactive
Acinetobacter baumannii
  inhibition: inactive
Chlamydia trachomatis [7]
  inhibition: Active
Chlamydia trachomatis [8]
  inhibition: Active
[9]
  Activity: Active
[10]
  cytotoxicity at 24 h, 50 ug/ml: 50%
Chlamydia trachomatis [11]
  inhibition at 12.5 µg/mL: 60%
Chlamydia trachomatis [12]
  inhibition: inactive
[13]
  Stability: Stable
Chlamydia trachomatis [14]
  Activity: inactive
Cryptococcus neoformans
  inhibition: inactive

## CC(C)(C(=O)NCCCc1ccccc1)S(=O)(=O)c1ccc(C(F)(F)F)cc1
[2]
  Stability: Stable
Chlamydia trachomatis [4]
  Activity: Active
Acinetobacter baumannii
  inhibition: inactive
Chlamydia trachomatis [8]
  inhibition: Active
[13]
  Stability: Stable
Cryptococcus neoformans
  inhibition: inactive
